# Laboratory results as given in ChEMBL document CHEMBL1142728, “Design and optimization of tricyclic phtalimide analogues as novel inhibitors of HIV-1 integrase” (J Med Chem, 2005).
# Legend:
# [1] = system: Human immunodeficiency virus 1; test: Log of effective concentration against human immunodeficiency virus type 1 using cell-based replication assay in MT-4 cells; assay type: functional, organism-based; conditions: Human immunodeficiency virus 1, MT4
# How it was run: (§1)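 MT4 cells (150 000 cells/mL) infected with HIV-1/LAI wild type at 200 CCID50, with serial compound concentrations in 384-well format. Replication is read as GFP expression driven by HIV-tat acting on an LTR-GFP reporter. Incubation 3 days at 37 °C, 5% CO2. EC50/pEC50 are taken from dose-response curves of percent inhibition.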
# [2] = system: Human immunodeficiency virus 1; test: Log of cytotoxic concentration against human immunodeficiency virus type 1 using cell-based replication assay in MT-4 cells; assay type: functional, MT4
# How it was run: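 Mock-infected MT4 cells (150 000 cells/mL) get the same compound concentration range and are incubated 3 days at 37 °C, 5% CO2, in parallel with the HIV-infected cultures. Toxicity is scored as reduced GFP reporter expression. CC50/pCC50 come from dose-response curves of percent inhibition.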
# [3] = biological target: T1, Human immunodeficiency virus type 1 integrase (Human immunodeficiency virus 1, UniProt Q7ZJM1); test: Log of inhibitory concentration against human immunodeficiency virus type 1 integrase
# How it was run: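 Strand transfer ELISA using recombinant His-tagged HIV-1 integrase expressed in E. coli BL21(DE3). 20 nM biotinylated processed viral DNA substrate is preincubated with 300 nM integrase for 5 min at 37 °C. Serial compound dilutions and 50 nM target DNA are then added in 20 mM Hepes pH 7.5, 25 mM NaCl, 5 mM MnCl2, 2 mM DTT, 50 µg/mL BSA and incubated 2 h at 37 °C. Products are captured on streptavidin plates, detected with anti-FITC peroxidase antibody and read by chemiluminescence.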
# [4] = biological target: T1, Human immunodeficiency virus type 1 integrase; test: Inhibitory concentration against human immunodeficiency virus type 1 integrase
# [5] = system: Human immunodeficiency virus 1; test: Effective concentration against human immunodeficiency virus type 1 using cell-based replication assay in MT-4 cells; assay type: functional, organism-based; conditions: Human immunodeficiency virus 1, MT4; how it was run: as §1
# T1 sequence (Q7ZJM1 whole entry): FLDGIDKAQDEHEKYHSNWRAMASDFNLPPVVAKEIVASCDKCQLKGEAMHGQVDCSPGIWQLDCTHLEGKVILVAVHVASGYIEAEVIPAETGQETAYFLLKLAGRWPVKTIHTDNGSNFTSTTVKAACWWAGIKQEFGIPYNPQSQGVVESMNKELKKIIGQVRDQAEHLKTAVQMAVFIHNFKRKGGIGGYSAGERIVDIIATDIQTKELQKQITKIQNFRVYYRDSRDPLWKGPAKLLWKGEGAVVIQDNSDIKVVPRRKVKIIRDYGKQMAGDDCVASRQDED
SMILES,EC50 [1] [nM],pCC50 [2],IC50 [3] [nM],IC50 [4] [nM],EC95 [5] [nM]
COc1ccc(CN2C(=O)c3c(c(O)c4nccnc4c3O)C2=O)cc1,3630,4.64,562,–,–
O=C1c2c(c(O)c3nccnc3c2O)C(=O)N1Cc1cccc(-c2ccccc2F)c1,13200,4.82,501,–,–
O=C1c2c(c(O)c3nccnc3c2O)C(=O)N1Cc1ccc(-c2ccccc2F)cc1,14800,4.83,1000,–,–
O=C1c2c(c(O)c3nccnc3c2O)C(=O)N1CCc1ccc2c(c1)OCO2,11000,–,1410,–,–
O=C(c1ccccc1)N1CCC(N2C(=O)c3c(c(O)c4nccnc4c3O)C2=O)CC1,> 32400,<4.49,2400,–,–
COc1ccc(CN2C(=O)c3c(c(O)c4nccnc4c3O)C2=O)c(OC)c1,13500,4.77,427,–,–
COc1ccccc1CN1C(=O)c2c(c(O)c3nccnc3c2O)C1=O,3800,4.81,813,–,–
O=C1c2c(c(O)c3nccnc3c2O)C(=O)N1Cc1ccccc1Br,15100,4.75,631,–,–
COc1ccc(OC)c(CN2C(=O)c3c(c(O)c4nccnc4c3O)C2=O)c1,4790,4.73,776,–,–
CN1C(=O)c2c(c(O)c3nccnc3c2O)C1=O,> 32400,<4.49,49000,–,–
COc1cccc(CN2C(=O)c3c(c(O)c4nccnc4c3O)C2=O)c1OC,4900,4.72,427,–,–
COc1cccc(OC)c1CN1C(=O)c2c(c(O)c3nccnc3c2O)C1=O,5370,5.09,2000,–,–
O=C1c2c(c(O)c3nccnc3c2O)C(=O)N1C1CCCC1,> 32400,4.55,10500,–,–
O=C1c2c(c(O)c3nccnc3c2O)C(=O)N1Cc1cccc(C(F)(F)F)c1,9770,4.77,427,–,–
Cc1ccc2c(O)c3c(c(O)c2n1)C(=O)N(Cc1cccc(Br)c1)C3=O,7590,4.78,257,–,–
O=C1c2c(c(O)c3nccnc3c2O)C(=O)N1c1ccc2c(c1)OCO2,> 32400,<4.49,10000,–,–
O=C1c2c(c(O)c3nccnc3c2O)C(=O)N1Cc1cccc(F)c1,5370,4.77,562,–,–
Cc1ccc(CN2C(=O)c3c(c(O)c4nccnc4c3O)C2=O)cc1,1780,4.86,1580,–,–
O=C1c2c(c(O)c3nccnc3c2O)C(=O)N1Cc1ccc(OC(F)(F)F)cc1,1350,5.6,2040,–,–
O=C1c2c(c(O)c3nccnc3c2O)C(=O)N1Cc1ccc2c(c1)OCO2,3160,<4.49,562,–,–
CC(C)Oc1ccc(Cc2ccccc2)cc1/C(O)=C/C(=O)C(=O)O,–,–,–,50,–

SMILES,EC50 [1] [nM],pCC50 [2],IC50 [3] [nM],IC50 [4] [nM],EC95 [5] [nM]
O=S1(=O)CCCCN1c1nc(/C(O)=N/Cc2ccc(F)cc2)c(O)c2ncccc12,–,–,–,10,100
O=C1c2c(c(O)c3nnccc3c2O)C(=O)N1Cc1cccc(Br)c1,21400,<4.49,3630,–,–
O=C1c2c(c(O)c3nccnc3c2O)C(=O)N1Cc1ccc(F)cc1,1550,4.69,417,–,–
O=C1c2c(c(O)c3nccnc3c2O)C(=O)N1Cc1cc(Cl)cc(Cl)c1,724,4.72,186,–,–
O=C1c2c(c(O)c3nccnc3c2O)C(=O)N1Cc1cc(F)cc(F)c1,16600,<4.49,372,–,–
C[C@@H](c1ccccc1)N1C(=O)c2c(c(O)c3nccnc3c2O)C1=O,15100,4.81,2040,–,–
O=C1c2c(c(O)c3ncccc3c2O)C(=O)N1Cc1cccc(Br)c1,3090,5.21,380,–,–
O=C1c2c(c(O)c3nccnc3c2O)C(=O)N1Cc1cccc(Cl)c1,977,4.73,219,–,–
O=C1c2c(c(O)c3nccnc3c2O)C(=O)N1CC1CCCCC1,3470,5.19,2190,–,–
O=C1c2c(c(O)c3nccnc3c2O)C(=O)N1Cc1ccc(-c2ccccc2)cc1,2570,5.47,1450,–,–
O=C1c2c(c(O)c3nccnc3c2O)C(=O)N1Cc1ccc(F)c(Cl)c1,3090,4.7,178,–,–
C[C@H](c1ccccc1)N1C(=O)c2c(c(O)c3nccnc3c2O)C1=O,10200,4.76,1050,–,–
O=C1c2c(c(O)c3nccnc3c2O)C(=O)N1Cc1ccncc1,> 32400,<4.49,6760,–,–
O=C1c2c(c(O)c3nccnc3c2O)C(=O)N1C1CCNCC1,> 32400,<4.49,> 100000,–,–
O=C1c2c(c(O)c3nccnc3c2O)C(=O)N1Cc1ccc(Cl)cc1,269,5.58,417,–,–
O=C1c2c(c(O)c3ccccc3c2O)C(=O)N1Cc1ccc(F)cc1,20000,4.59,> 100000,–,–
O=C1c2c(c(O)c3nccnc3c2O)C(=O)N1Cc1cc(Br)ccc1F,447,5.38,355,–,–
O=C1c2c(c(O)c3nccnc3c2O)C(=O)N1Cc1ccc(Br)cc1F,2400,5.11,437,–,–
O=C1c2c(c(O)c3nccnc3c2O)C(=O)N1Cc1ccc(Cl)c(Cl)c1,912,5.05,112,–,–
O=C1c2c(c(O)c3nccnc3c2O)C(=O)N1Cc1cccc(Br)c1,7410,4.49,209,–,–
O=C1c2c(c(O)c3nccnc3c2O)C(=O)N1CCc1ccccc1,4900,5.23,2040,–,–
